High-throughput results: PubChem, several laboratories
The list is not random: actives were taken first. Their share in the collection is about 2.1%.
A3A deaminase: APOBEC3A ssDNA deaminase inhibitors, primary screen, selectivity assay for APOBEC3G inhibitor project, biochemical, FAM/TAMRA oligo cleavage fluorescence | DNA dC->dU-editing enzyme APOBEC-3A (Homo sapiens), P31941 | recombinant A3A, FAM/TAMRA ssDNA deamination fluorescence | inhibition, % at 20 µM | 0.41% of 330,000 active | AID 493011, 2011;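 active = at least 40% inhibition at 20 µM here, with at most 30% in a related deaminase screen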
APOBEC3G inh: APOBEC3G DNA deaminase inhibitors, primary screen, biochemical, fluorescence, single-stranded DNA substrate, uHTS | recombinant A3G, ssDNA deamination FAM/TAMRA fluorescence | 0.28% of 330,000 active | inhibition, % at 20 µM;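 active = inhibition of at least 40% at 20 µM, with no more than 30% in the related APOBEC3A deaminase screen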
Target sequence (Q9HC16 whole entry, looked up): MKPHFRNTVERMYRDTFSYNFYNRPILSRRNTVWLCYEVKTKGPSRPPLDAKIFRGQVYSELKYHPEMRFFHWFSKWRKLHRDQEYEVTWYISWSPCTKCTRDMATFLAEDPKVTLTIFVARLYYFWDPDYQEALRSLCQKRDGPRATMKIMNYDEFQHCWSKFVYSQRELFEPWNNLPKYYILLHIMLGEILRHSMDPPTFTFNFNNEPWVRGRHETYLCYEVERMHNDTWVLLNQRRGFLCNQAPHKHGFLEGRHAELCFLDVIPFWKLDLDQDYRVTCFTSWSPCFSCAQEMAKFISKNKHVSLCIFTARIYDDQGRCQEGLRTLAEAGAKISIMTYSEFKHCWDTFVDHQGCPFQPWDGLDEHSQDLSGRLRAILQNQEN
SUMO Mot1 rescue: yeast Mot1-301 growth rescue at high temperature, primary screen, SUMOylation pathway inhibitor project, S. cerevisiae, ATP luminescence, 38.5C. 1% of 320,000 active. S. cerevisiae Mot1-301 growth rescue; percent above DMSO median, 100 means doubled. growth rescue, % at 18.8 µM. AID 2716, 2010;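 active = every valid replicate shows activation above 250% relative to neutral control wells; inactive = the rest, any valid replicate at or below 250%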
C2C12 statin: suppressors of statin myotoxicity in C2C12 myotubes, primary screen, cell-based, single point, plate reader | AID 602340, 2012 | 0.78% of 330,000 active | rescue of ATP level, % at 7.49 µM | C2C12 myotubes + simvastatin, ATP luminescence, 48 h; scaled: DMSO 0, geranylgeraniol control 100;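 active = mean ATP rescue above about 67%, or every replicate alone reaching that limit, limit read from the data, passing the limit was not always enough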;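 also: myotubes were challenged with 10 µM simvastatin during compound exposure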
ASAP1 inh: inhibitors of human ASAP1 ArfGAP activity, primary screen, biochemical, fluorescence polarization; Arf-GAP with SH3 domain, ANK repeat and PH domain-containing protein 1 (Homo sapiens), …; ASAP1-stimulated ARF1 GTP hydrolysis, GDP FP detection; inhibition, % at 16.5 µM; 0.19% of 360,000 active; in the data active = inhibition above about 25%
ARFGAP1 inh: inhibitors of rat ARFGAP1 GAP activity, primary screen, biochemical, fluorescence polarization, GDP tracer. inhibition, % at 16.5 µM. ADP-ribosylation factor GTPase-activating protein 1 (Rattus norvegicus), Q62848. 0.26% of 360,000 active. Arfgap1-stimulated ARF1 GTP hydrolysis, GDP FP detection. AID 651572, 2012;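 active = inhibition above a per-plate limit, mean inhibition of low control wells plus 3 SD, cut at about 25% in these data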
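material = rat Arfgap1 catalytic domain, aa 1-136 | also added = human ARF1(Δ1-17)-GTP substrate | compound dosing = one concentration, 16.5 µM, DMSO 1.26% | times = GTP hydrolysis reaction 2 h at 25 °C | measured by = FP, GDP Alexa 633 tracer displaced from anti-GDP antibody, 620/688 nm | evaluation = percent inhibition of Arfgap1-stimulated GTP hydrolysis | replication = single well per compound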
Yeast Mot1 SUMO: growth restoration of Mot1-301 yeast on galactose, dose response, SUMO pathway inhibitor project, whole organism, S. cerevisiae, ATP luminescence, cherry-picked samples; shares compounds with SUMO Mot1 rescue; 2,300 tested, under 10 active; growth activity, percent, % at 42 µM; S. cerevisiae Mot1-301 galactose growth, 24 h; -100 = growth of slx-deleted rescue strain;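 active = Signal drops as the depositor expects, and the fitted half-maximal dose is no more than ten times the top valid tested dose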;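 also: more negative values mean stronger growth rescue toward the control strain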
Hits are given with their value.

How did COc1ccc(-n2c(C)c(C)c3c(NCCN(C)C)ncnc32)cc1 do in these assays?
A3A deaminase: inactive; APOBEC3G inh: inactive; SUMO Mot1 rescue: inactive; C2C12 statin: inactive; ASAP1 inh: inactive; ARFGAP1 inh: inactive

How did COCC#Cc1ccc2c(c1)O[C@@H](CN(C)C(=O)NC(C)C)[C@H](C)CN([C@@H](C)CO)S2(=O)=O do in these assays?
C2C12 statin: inactive

How did O=C(O)C[C@@H]1CC[C@H](NC(=O)c2ccncc2)[C@@H](CO)O1 do in these assays?
C2C12 statin: inactive

Results for CCCN1C[C@@H](C)[C@H](OC)CN(C)C(=O)c2cc(NC(=O)Nc3c(C)noc3C)ccc2OC[C@H]1C ?
C2C12 statin: inactive

How did O=C(Nc1ccccc1)N1CCN(c2ccccn2)CC1 do in these assays?
A3A deaminase: inactive; APOBEC3G inh: inactive; SUMO Mot1 rescue: inactive; C2C12 statin: inactive; ASAP1 inh: inactive; ARFGAP1 inh: inactive

Results for O=C(O)c1cc(S(=O)(=O)Nc2ccc(OCc3ccccc3)cc2)ccc1Br ?
A3A deaminase: inactive; APOBEC3G inh: inactive; SUMO Mot1 rescue: 414.1; C2C12 statin: inactive; ASAP1 inh: inactive; ARFGAP1 inh: inactive; Yeast Mot1 SUMO: inactive

How did c1ccc(N2CCN(C3CCSC3)CC2)cc1 (centres undefined) do in these assays?
A3A deaminase: inactive; APOBEC3G inh: inactive; SUMO Mot1 rescue: 817.3; C2C12 statin: inactive; ASAP1 inh: inactive; ARFGAP1 inh: inactive; Yeast Mot1 SUMO: inactive

How did COc1ccc(C(=O)Sc2ccc(C)cc2)cc1OC do in these assays?
A3A deaminase: inactive; APOBEC3G inh: inactive; C2C12 statin: inactive; ASAP1 inh: inactive; ARFGAP1 inh: inactive

Results for COc1ccc(NC(=O)CN(C)C(=O)/C=C/c2cn(-c3ccccc3)nc2-c2ccc(C)cc2)cc1 ?
A3A deaminase: inactive; APOBEC3G inh: inactive; SUMO Mot1 rescue: 515; C2C12 statin: inactive; ASAP1 inh: inactive; ARFGAP1 inh: inactive; Yeast Mot1 SUMO: inactive

What do the screens show for `CC(C)(C)c1ccc(S(=O)(=O)C(C)(C)C)cc1`?
A3A deaminase: inactive; APOBEC3G inh: inactive; SUMO Mot1 rescue: inactive; C2C12 statin: inactive; ASAP1 inh: inactive; ARFGAP1 inh: inactive

How did C[C@@H]1CN([C@@H](C)CO)C(=O)c2cc(-c3cncnc3)cnc2O[C@@H]1CN(C)C(=O)Cc1cccnc1 do in these assays?
C2C12 statin: inactive

What do the screens show for `Cc1nn(C(C)(C)C)c(OC(=O)c2ccc3c(c2)OCO3)c1S(=O)(=O)c1ccccc1`?
A3A deaminase: inactive; APOBEC3G inh: inactive; SUMO Mot1 rescue: active; C2C12 statin: inactive; ASAP1 inh: inactive; ARFGAP1 inh: inactive; Yeast Mot1 SUMO: inactive

What do the screens show for `O=C(NC1Cc2ccccc2C1)[C@@H]1[C@@H](CO)[C@@H]2Cn3c(cccc3=O)[C@H]1N2Cc1ccccc1F`?
C2C12 statin: inactive

What do the screens show for `COc1ccc(NC(=S)NC(=O)C2CCC2)cc1`?
A3A deaminase: inactive; APOBEC3G inh: inactive; SUMO Mot1 rescue: 555.1; C2C12 statin: inactive; ASAP1 inh: inactive; ARFGAP1 inh: inactive; Yeast Mot1 SUMO: inactive
